Results on two molecules are retold here after ChEMBL document CHEMBL5107948, “Activity-based protein profiling reveals deubiquitinase and aldehyde dehydrogenase targets of a cyanopyrrolidine probe” (RSC Med Chem, 2021).

Activity calls are given as the source filed them. No cut-off for these calls is given here.

Common to all, as to format: cell-based
Experiment [1] has as its target T1, Glutamine amidotransferase-like class 1 domain-containing protein 3, mitochondrial (Homo sapiens) (UniProt P0DPI2).
T1 sequence (whole entry): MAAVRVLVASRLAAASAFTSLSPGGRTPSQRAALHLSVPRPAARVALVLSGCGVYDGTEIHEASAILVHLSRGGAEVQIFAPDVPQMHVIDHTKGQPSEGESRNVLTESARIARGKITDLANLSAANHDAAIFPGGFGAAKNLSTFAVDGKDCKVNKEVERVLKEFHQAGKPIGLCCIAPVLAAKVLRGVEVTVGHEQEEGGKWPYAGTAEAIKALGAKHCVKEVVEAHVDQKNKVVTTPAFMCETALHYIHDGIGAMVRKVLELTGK
Put plainly: Binding affinity to GATD3A in human HEK293 cells at 130 to 500 nM in presence of ABP MT16-205 by LFQ-NanoLC-MS/MS analysis. To be noted: dose 130-500 nM, DDE = dose-dependent effect. In a few lines: (§1)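 Competition format: HEK293 cells pre-treated 1 h with competitor or DMSO, then exposed to ABP MT16-205. Lysis in PBS/Triton/SDS buffer, AzRB click ligation, NeutrAvidin pulldown, on-bead TCEP/chloroacetamide treatment and overnight tryptic digestion. Label-free LC-MS/MS; two-sample t-test versus control (n=3, permutation FDR 0.01, S0=1).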

The target in experiment [2] is 4-trimethylaminobutyraldehyde dehydrogenase (Homo sapiens) (UniProt P49189). The experiment can be described thus: Binding affinity to ALDH9A1 in human HEK293 cells at 130 to 500 nM in presence of ABP MT16-205 by LFQ-NanoLC-MS/MS analysis. To be noted: dose 130-500 nM, DDE = dose-dependent effect. Put shortly:
as §1

The target in experiment [3] is T2, Aldehyde dehydrogenase, mitochondrial (Homo sapiens) (UniProt P05091).
T2 sequence (whole entry): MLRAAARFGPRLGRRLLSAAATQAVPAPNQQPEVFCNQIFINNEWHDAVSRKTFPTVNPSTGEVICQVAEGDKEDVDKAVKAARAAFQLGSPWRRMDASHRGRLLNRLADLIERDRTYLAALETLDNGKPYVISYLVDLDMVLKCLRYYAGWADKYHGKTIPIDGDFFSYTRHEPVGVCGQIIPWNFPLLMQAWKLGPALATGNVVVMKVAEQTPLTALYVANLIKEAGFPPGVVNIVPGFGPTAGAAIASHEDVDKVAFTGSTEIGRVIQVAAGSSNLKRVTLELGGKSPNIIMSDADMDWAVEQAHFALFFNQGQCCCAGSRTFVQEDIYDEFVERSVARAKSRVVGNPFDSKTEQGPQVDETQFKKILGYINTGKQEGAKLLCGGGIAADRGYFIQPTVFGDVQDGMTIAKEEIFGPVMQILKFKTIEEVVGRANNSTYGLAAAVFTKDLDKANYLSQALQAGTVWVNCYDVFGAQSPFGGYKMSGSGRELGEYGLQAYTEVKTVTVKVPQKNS
The experiment can be described thus: Binding affinity to ALDH2 in human HEK293 cells at 130 to 500 nM in presence of ABP MT16-205 by LFQ-NanoLC-MS/MS analysis. Particulars: dose 130-500 nM, DDE = dose-dependent effect. In a few lines:
as §1

The target in experiment [4] is Ubiquitin carboxyl-terminal hydrolase isozyme L1 (Homo sapiens) (UniProt P09936). The experiment can be described thus: Binding affinity to UCHL1 in human HEK293 cells at 40 nM incubated for 3 hrs by In-gel fluorescence analysis. In a few lines: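 HEK293 cells given 10–2500 nM ABP for 3, 6 or 18 h. Lysates clicked to AzTB, mixed with Laemmli buffer at 0.31% v/v final BME for 5 min without boiling, resolved on 12% acrylamide gels, imaged by in-gel TAMRA fluorescence.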
Sequence of Ubiquitin carboxyl-terminal hydrolase isozyme L1 (Homo sapiens) (P09936 whole entry, looked up): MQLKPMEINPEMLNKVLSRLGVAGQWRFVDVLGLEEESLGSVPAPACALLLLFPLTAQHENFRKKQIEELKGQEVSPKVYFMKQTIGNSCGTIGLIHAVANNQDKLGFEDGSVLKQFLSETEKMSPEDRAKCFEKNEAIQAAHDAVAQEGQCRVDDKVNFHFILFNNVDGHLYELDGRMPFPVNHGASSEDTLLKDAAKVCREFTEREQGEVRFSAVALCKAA

The target is the same in experiment [5]. Put plainly: Binding affinity to UCHL1 in human HEK293 cells assessed as fold change at 130 nM incubated for 3 to 6 hrs by LFQ-chemical proteomics analysis. To be noted: time 3-6 hrs. Put shortly:
(§2)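 HEK293 cells exposed to alkyne ABP or DMSO for 3, 6 or 18 h, washed, lysed in PBS/1% Triton X-100/0.1% SDS. Lysates (400 µg, biological triplicates) CuAAC-ligated to AzRB (100 µM, CuSO4 1 mM, TCEP 1 mM, TBTA 100 µM, 1 h RT). NeutrAvidin enrichment, on-bead TCEP/CAA reduction-alkylation, overnight trypsin digest at 37 °C, LC-MS/MS label-free quantification. Two-sample t-test against DMSO (n=3, permutation FDR 0.01, S0=1).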

In experiment [6] the target is Aldehyde dehydrogenase family 3 member A2 (Homo sapiens) (UniProt P51648). Put plainly: Binding affinity to ALDH3A2 in human HEK293 cells assessed as fold change at 130 nM incubated for 3 to 6 hrs by LFQ-chemical proteomics analysis. Particulars: time 3-6 hrs. In a few lines:
as §2

The test system of another experiment is HEK293. Put plainly: Binding affinity to ALDH in human HEK293 cells assessed as fold change at 30 nM incubated for 3 to 18 hrs by LFQ-chemical proteomics analysis. Particulars: time 3-18 hrs. In a few lines: as §2
In experiment [7] the target is Ubiquitin carboxyl-terminal hydrolase isozyme L1 (Homo sapiens) (UniProt P09936). The experiment can be described thus: Binding affinity to UCHL1 in human HEK293 cells at 31 nM by TAMRA labelled pulldown based In-gel fluorescence analysis. In a few lines: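 HEK293 cells treated with ABP; lysate (150 µg) CuAAC-ligated to AzTB, precipitated, resuspended. 100 µg incubated with streptavidin magnetic beads 2 h RT, washed with 0.2% SDS/PBS, eluted by boiling 10 min at 95 °C. Eluates run on SDS-PAGE and read by TAMRA in-gel fluorescence or by immunoblot on nitrocellulose with HRP chemiluminescence.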

Experiment [8] deals with T1, Glutamine amidotransferase-like class 1 domain-containing protein 3, mitochondrial (Homo sapiens). The experiment can be described thus: Binding affinity to GATD3A in human HEK293 cells assessed as fold change at 130 nM incubated for 3 to 6 hrs by LFQ-chemical proteomics analysis. Particulars: time 3-6 hrs. In a few lines: as §2

Sequence of 4-trimethylaminobutyraldehyde dehydrogenase (Homo sapiens) (P49189 whole entry): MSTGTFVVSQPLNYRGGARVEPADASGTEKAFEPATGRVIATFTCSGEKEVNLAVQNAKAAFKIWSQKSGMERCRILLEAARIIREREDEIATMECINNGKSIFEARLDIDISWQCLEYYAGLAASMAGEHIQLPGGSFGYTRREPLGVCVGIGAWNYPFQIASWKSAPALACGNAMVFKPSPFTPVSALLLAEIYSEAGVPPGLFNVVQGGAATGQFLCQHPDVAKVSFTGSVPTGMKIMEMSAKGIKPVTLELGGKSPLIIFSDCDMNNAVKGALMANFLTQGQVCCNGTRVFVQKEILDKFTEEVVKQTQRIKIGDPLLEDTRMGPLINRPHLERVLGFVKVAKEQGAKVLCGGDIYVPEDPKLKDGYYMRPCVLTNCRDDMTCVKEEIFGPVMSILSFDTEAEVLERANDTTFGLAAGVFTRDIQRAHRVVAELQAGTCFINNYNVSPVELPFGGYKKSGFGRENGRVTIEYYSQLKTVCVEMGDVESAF
Sequence of Aldehyde dehydrogenase family 3 member A2 (Homo sapiens) (P51648 whole entry): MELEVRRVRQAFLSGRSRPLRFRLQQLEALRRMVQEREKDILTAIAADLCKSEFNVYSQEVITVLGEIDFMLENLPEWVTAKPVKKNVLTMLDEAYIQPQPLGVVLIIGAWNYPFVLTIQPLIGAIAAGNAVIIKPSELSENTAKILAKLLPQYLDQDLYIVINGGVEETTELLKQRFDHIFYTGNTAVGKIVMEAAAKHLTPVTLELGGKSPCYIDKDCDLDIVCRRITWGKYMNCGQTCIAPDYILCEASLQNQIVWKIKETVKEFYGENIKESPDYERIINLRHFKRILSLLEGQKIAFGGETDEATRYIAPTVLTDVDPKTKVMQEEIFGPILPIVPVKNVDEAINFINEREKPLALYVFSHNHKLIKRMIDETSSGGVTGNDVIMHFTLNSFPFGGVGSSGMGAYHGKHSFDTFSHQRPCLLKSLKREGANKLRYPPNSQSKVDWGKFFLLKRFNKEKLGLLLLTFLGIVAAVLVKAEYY

Consider `N#CN1CC[C@H](C(=O)Nc2ncc(-c3ccccc3)s2)C1`, for which the Activity entry in experiment [1], in experiment [2] and in experiment [3] was “Dde” throughout.
In the case of `C#Cc1ccc(-c2cnc(NC(=O)[C@H]3CCN(C#N)C3)s2)cc1`, the result in [4] and in experiment [7] was Active. The fold change (FC) in experiment [5] is > 64; in [6], > 64; with HEK293, > 16; in [8], > 64.
